This is one part of a sample in which hits are shown more often than they occur.
INS-1E ATP HTS – protection of INS-1E cells from cytokine death, primary screen, ATP luminescence, single point. INS-1E cytokine-induced death, 48 h; normalised: neutral wells 0, positive control 100. protection from cytokine-induced ATP loss, % at 10 µM. hit rate 0.1% among 20,000. AID 488910, 2010;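 active = mean replicate protection from cytokine-induced ATP loss at least 50% and at least 75% of replicates each reaching 50%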
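Material: INS-1E rat cells; Quantity: 8000 cells/well; Buffer or medium: phenol-red-free RPMI with 5% fetal bovine serum; Probe or stimulus: cytokine cocktail of IFN-γ, TNF-α and IL-1β; Compound dosing: single test concentration per compound, delivered by pin transfer; Incubation: 48 h co-treatment, 10 min post-lysis read; Signal: CellTiter-Glo luminescence.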
YB-1 expr inh – inhibitors of YB-1 gene expression, primary screen, cell-based, fluorescence; U2OS, qRT-PCR YB-1 vs CDIP delta delta Cp, 16 h; hits give high values; zero = DMSO, each unit about twofold; delta delta Cp (YB-1 minus CDIP) (concentration not given with the values); hit rate 0.37% among 30,000;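 active = delta delta Cp rounded down to an integer at or above 3, about 3 SD of DMSO wells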;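 also: higher means less YB-1 transcript or more CDIP transcript relative to DMSO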
T cruzi HTS – inhibitors of intracellular Trypanosoma cruzi, primary screen, cell-based, plate reader, single point, set 2; AID 651903, 2012; hit rate 4.9% among 22,000; activity score (inhibition), % at 5.01 µM; intracellular Trypanosoma cruzi in host cells; in the data active = activity score above about 55%;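 also: parasites and compound incubated about four days before reading; 0% = median of neutral control wells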
Numbers without * were called inactive; . = no result shown.

SMILES	INS-1E ATP HTS	YB-1 expr inh	T cruzi HTS
CC(=O)NC1C(=O)Nc2ccccc2S(=O)(=O)C1c1ccccc1 (stereo unspecified)	.	-0.38	.
O=C(O)c1cc2cccc(S(=O)(=O)N3CCCCCC3)c2cc1O	.	-0.14	.
Cc1ccc(S(=O)(=O)N(C)C[C@@H]2Oc3ccc(NC(=O)c4ccncc4)cc3C(=O)N([C@H](C)CO)C[C@@H]2C)cc1	-1	0.13	63*
C/C=C/C1C2OC3=C(C(=O)OC3(C)O)C(=O)C1(C)C1CC(O)C(C)CC1C2O (stereo unspecified)	.	-0.27	.
C[C@@H]1CN([C@H](C)CO)C(=O)Cc2cc(NC(=O)Nc3ccc(C(F)(F)F)cc3)ccc2O[C@@H]1CN(C)Cc1ccncc1	2	-0.094	65*
Cc1noc(C)c1S(=O)(=O)Nc1ccc2c(c1)CC(=O)N([C@@H](C)CO)C[C@@H](C)[C@@H](CN(C)Cc1ccc(Oc3ccccc3)cc1)O2	-15	-0.12	60*
C[C@@H]1CN([C@H](C)CO)C(=O)c2cccc(NC(=O)c3ccc(-c4nccs4)cc3)c2O[C@H]1CN(C)Cc1ccc(-c2ccccc2)cc1	-3	0.17	43
COc1ccc(S(=O)(=O)Nc2ccc3c(c2)CC(=O)N([C@H](C)CO)C[C@@H](C)[C@H](CN(C)Cc2ccc(Cl)c(Cl)c2)O3)cc1	-21	-0.15	70*
C[C@H]1CN([C@@H](C)CO)C(=O)Cc2cc(NC(=O)Nc3ccccc3)ccc2O[C@@H]1CN(C)CC1CCCCC1	-17	0.29	27
C[C@@H]1CN([C@@H](C)CO)C(=O)Cc2cc(NC(=O)Nc3cccc4ccccc34)ccc2O[C@@H]1CN(C)Cc1ccccc1	-22	0.3	67*
COc1ccc(S(=O)(=O)Nc2ccc3c(c2)CC(=O)N([C@H](C)CO)C[C@@H](C)[C@@H](CN(C)S(=O)(=O)c2ccccc2)O3)cc1	7	-0.19	74*
Cc1csc2sc(C=NCc3cccs3)c(C)c12	.	-0.31	.
C[C@@H]1CN([C@H](C)CO)C(=O)Cc2cc(NC(=O)C3CCCCC3)ccc2O[C@@H]1CN(C)Cc1ccccc1	-11	-0.24	16
C[C@H](CO)N1C[C@H](C)[C@H](CN(C)Cc2ccc(Oc3ccccc3)cc2)Oc2c(NC(=O)Nc3ccc4c(c3)OCO4)cccc2C1=O	-46	0.094	78*
C[C@H](CO)N1C[C@H](C)[C@@H](CN(C)Cc2ccc3c(c2)OCO3)Oc2c(NC(=O)CCCCCC(=O)Nc3ccccc3N)cccc2C1=O	12	0.39	73*
C[C@@H]1CN([C@H](C)CO)C(=O)c2cccc(NC(=O)c3ccncc3)c2O[C@H]1CN(C)Cc1ccccc1	10	-0.36	80*
C[C@@H]1CN([C@@H](C)CO)C(=O)Cc2cc(NC(=O)Nc3ccc(C(F)(F)F)cc3)ccc2O[C@@H]1CN(C)C(=O)Nc1ccccc1	1	-0.13	-20
O=C1CCC(=O)N1CNc1cccc(Cl)c1	.	-0.23	.
N#CCS(=O)c1ccccc1 (stereo unspecified)	.	0.12	.
CC(=O)Nc1[nH]c2c(c1C#N)CCCCC2	.	-0.021	.
FC(F)(F)COc1cc(-c2n[nH]c(=S)n2Cc2ccco2)cc(OCC(F)(F)F)n1	.	-0.00055	.
CCCCN(CCCC)c1ccc(/C=N/NC(=O)CCCCCCC(=O)OC)cc1	-6	-0.21	58*
COc1ccc(/C=C/C(=O)O[C@@H]2[C@@H](O)[C@@H](O)[C@H](O[C@@H]3C=C(CO)[C@H]4[C@H](O[C@@H]5O[C@H](CO)[C@@H](O)[C@H](O)[C@H]5O)OC=C[C@H]43)O[C@H]2C)cc1	.	-0.082	.
C[C@H](CO)N1C[C@H](C)[C@H](CN(C)S(=O)(=O)c2ccc(F)cc2)Oc2c(NC(=O)c3nc4ccccc4s3)cccc2C1=O	-37	1.3	61*
C[C@H](CO)N1C[C@H](C)[C@H](CN(C)Cc2ccc(C(=O)Nc3ccccc3N)cc2)Oc2c(NC(=O)Nc3ccc(F)cc3)cccc2C1=O	-8	-0.028	51
C[C@@H]1CN([C@@H](C)CO)C(=O)Cc2cc(NS(=O)(=O)c3ccccc3)ccc2O[C@@H]1CN(C)Cc1ccc(Cl)c(Cl)c1	-28	0.17	53
Cc1ccc(S(=O)(=O)Nc2ccc3c(c2)CC(=O)N([C@@H](C)CO)C[C@H](C)[C@@H](CN(C)Cc2ccc(C(F)(F)F)cc2)O3)cc1	0	-0.3	62*
O=C(/C=C/c1ccccc1)Oc1ccc2ccccc2c1	.	-0.085	.
S=c1nc[nH]c2c1nnn2Cc1ccccc1Cl	.	-0.21	.
CCn1c2c(c3cc(OCc4ccccc4)ccc31)CCCC2=O	.	0.28	.
